{"source": "ChEMBL document CHEMBL2413018", "about": "“Nonclassical antifolates, part 4. 5-(2-aminothiazol-4-yl)-4-phenyl-4H-1,2,4-triazole-3-thiols as a new class of DHFR inhibitors: synthesis, biological evaluation and molecular modeling study” (Eur J Med Chem, 2013)", "key": {"[1]": {"tested_on": "Schistosoma mansoni", "experiment": "Antischistosomal activity against Schistosoma mansoni assessed as mortality at 50 ug/ml after 24 hrs by microscopic analysis", "assay_type": "functional", "summary_of_the_method": "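Adult worms, 3 male plus 3 female per well, triplicate wells. Compounds in DMSO, 0.5% DMSO as negative control, praziquantel 0.1 µg/ml as positive control. Incubated 37 °C for 24 h, then scored under a dissecting microscope. Worms motionless for at least 1 min, coiled and darkened, counted dead. Activity given as % dead worms per well.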"}, "[2]": {"biological_target": "T1, Dihydrofolate reductase (Bos taurus, UniProt P00376)", "T1 sequence (P00376 whole entry)": "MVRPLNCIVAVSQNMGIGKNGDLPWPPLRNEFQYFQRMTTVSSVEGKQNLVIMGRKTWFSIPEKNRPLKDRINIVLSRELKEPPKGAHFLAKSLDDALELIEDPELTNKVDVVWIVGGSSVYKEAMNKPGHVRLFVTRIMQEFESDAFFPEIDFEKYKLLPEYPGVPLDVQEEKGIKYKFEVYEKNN", "experiment": "Inhibition of bovine liver DHFR measured every 1 min for 10 mins"}, "[3]": {"tested_on": "Escherichia coli", "experiment": "Antibacterial activity against Escherichia coli at 200 ug/disc after 24 hrs by agar disc-diffusion method", "assay_type": "functional", "conditions": "read-out: DIZ", "summary_of_the_method": "(§1)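 Disc diffusion on Müller-Hinton agar. 8 mm filter-paper discs carried test solution in DMSO at 200 µg/disc and were placed on agar pre-inoculated with each bacterium. Incubated at 37 °C; inhibition zone diameter measured after 24 h. DMSO solvent control.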"}, "[4]": {"tested_on": "Bacillus subtilis", "experiment": "Antibacterial activity against Bacillus subtilis at 200 ug/disc after 24 hrs by agar disc-diffusion method", "assay_type": "functional", "conditions": "read-out: DIZ", "summary_of_the_method": "as §1"}, "[5]": {"tested_on": "Staphylococcus aureus", "experiment": "Antibacterial activity against Staphylococcus aureus at 200 ug/disc after 24 hrs by agar disc-diffusion method", "assay_type": "functional", "conditions": "read-out: DIZ", "summary_of_the_method": "as §1"}, "[6]": {"tested_on": "Candida albicans", "experiment": "Antifungal activity against Candida albicans at 200 ug/disc after 48 hrs by agar disc-diffusion method", "assay_type": "functional", "conditions": "read-out: DIZ", "summary_of_the_method": "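Disc diffusion for Candida albicans on Müller-Hinton agar. 8 mm discs loaded at 200 µg/disc from DMSO, with clotrimazole 200 µg/disc as reference. Plates held at 25 °C for 48 h, then growth-inhibition zone diameter measured in mm.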"}, "[7]": {"tested_on": "Pseudomonas aeruginosa", "experiment": "Antibacterial activity against Pseudomonas aeruginosa at 200 ug/disc after 24 hrs by agar disc-diffusion method", "assay_type": "functional", "conditions": "read-out: DIZ", "summary_of_the_method": "as §1"}, "[8]": {"tested_on": "MCF7", "experiment": "Cytotoxicity against human MCF7 cells after 48 hrs by MTT assay", "assay_type": "functional", "conditions": "MCF7, 48 h, read-out: LC50 (the source's name)", "summary_of_the_method": "(§2)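 HCT116, HepG2 and MCF7 cells grown in RPMI 1640 with 1% antibiotic-antimycotic and 1% L-glutamine at 37 °C, 5% CO2, seeded at 10 x 10^3 cells/well for 24 h. Exposed in serum-free medium to 0.78–100 µM for 48 h, then MTT added for 4 h and dissolved overnight in 10% SDS.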"}, "[9]": {"tested_on": "HepG2", "experiment": "Cytotoxicity against human HepG2 cells after 48 hrs by MTT assay", "assay_type": "functional", "conditions": "HepG2, 48 h, read-out: LC50 (the source's name)", "summary_of_the_method": "as §2"}, "[10]": {"tested_on": "A549", "experiment": "Cytotoxicity against human A549 cells after 48 hrs by MTT assay", "assay_type": "functional", "conditions": "A549, 48 h, read-out: LC50 (the source's name)", "summary_of_the_method": "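A549 cells grown in DMEM with 1% antibiotic-antimycotic and 1% L-glutamine at 37 °C, 5% CO2, seeded at 10 x 10^3 cells/well for 24 h. Exposed in serum-free medium to 0.78–100 µM for 48 h, then MTT added for 4 h and dissolved overnight in 10% SDS.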"}, "[11]": {"tested_on": "HCT-116", "experiment": "Cytotoxicity against human HCT116 cells after 48 hrs by MTT assay", "assay_type": "functional", "conditions": "HCT-116, 48 h, read-out: LC50 (the source's name)", "summary_of_the_method": "as §2"}, "[12]": {"tested_on": "Bacillus subtilis", "experiment": "Antibacterial activity against Bacillus subtilis after 24 hrs by microdilution susceptibility method", "assay_type": "functional", "summary_of_the_method": "(§3)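 Microdilution in Müller-Hinton broth. Compounds dissolved in DMSO at 64 µg/mL, then twofold dilutions from 64 down to 0.125 µg/ml. Inoculum 10^6 CFU/ml. Plates held 24 h at 37 °C. MIC taken as the lowest concentration giving no visible growth by eye.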"}, "[13]": {"tested_on": "Escherichia coli", "experiment": "Antibacterial activity against Escherichia coli after 24 hrs by microdilution susceptibility method"}, "[14]": {"tested_on": "Staphylococcus aureus", "experiment": "Antibacterial activity against Staphylococcus aureus after 24 hrs by microdilution susceptibility method", "assay_type": "functional", "summary_of_the_method": "as §3"}}, "data": [{"smiles": "O=C(C1CCCCC1)N1CC(=O)N2CCc3ccccc3C2C1", "note": "(stereo unspecified) [PRAZIQUANTEL]", "values": [{"measurement": "mortality at 50 µg/mL", "setting": "[1]", "value": 100, "unit": "%"}]}, {"smiles": "COc1ccc(-n2c(S)nnc2-c2csc(N)n2)cc1", "values": [{"measurement": "IC50", "setting": "[2]", "value": 21, "unit": "µM"}, {"measurement": "zone of inhibition at 200 µg/disc", "setting": "[3]", "value": 8, "unit": "mm"}, {"measurement": "zone of inhibition at 200 µg/disc", "setting": "[4]", "value": 12, "unit": "mm"}, {"measurement": "zone of inhibition at 200 µg/disc", "setting": "[5]", "value": 8, "unit": "mm"}, {"measurement": "zone of inhibition at 200 µg/disc", "setting": "[6]", "value": 8, "unit": "mm"}, {"measurement": "zone of inhibition at 200 µg/disc", "setting": "[7]", "value": 8, "unit": "mm"}]}, {"smiles": "Clc1ccccc1C(c1ccccc1)(c1ccccc1)n1ccnc1", "note": "[CLOTRIMAZOLE]", "values": [{"measurement": "zone of inhibition at 200 µg/disc", "setting": "[6]", "value": 21, "unit": "mm"}]}, {"smiles": "CC(=O)N(C(C)=O)c1nc(-c2nnc(S)n2-c2ccc(C)cc2)cs1", "values": [{"measurement": "zone of inhibition at 200 µg/disc", "setting": "[3]", "value": 8, "unit": "mm"}, {"measurement": "zone of inhibition at 200 µg/disc", "setting": "[4]", "value": 8, "unit": "mm"}, {"measurement": "zone of inhibition at 200 µg/disc", "setting": "[5]", "value": 8, "unit": "mm"}, {"measurement": "zone of inhibition at 200 µg/disc", "setting": "[6]", "value": 8, "unit": "mm"}, {"measurement": "zone of inhibition at 200 µg/disc", "setting": "[7]", "value": 8, "unit": "mm"}, {"measurement": "CC50", "setting": "[8]", "value": 23.8, "unit": "µM"}, {"measurement": "CC50", "setting": "[9]", "value": 18.9, "unit": "µM"}, {"measurement": "CC50", "setting": "[10]", "value": 25, "unit": "µM"}]}, {"smiles": "COc1cccc2c1C(=O)c1c(O)c3c(c(O)c1C2=O)C[C@@](O)(C(=O)CO)C[C@@H]3O[C@H]1C[C@H](N)[C@H](O)[C@H](C)O1", "note": "[DOXORUBICIN]", "values": [{"measurement": "CC50", "setting": "[11]", "value": 37.7, "unit": "µM"}, {"measurement": "CC50", "setting": "[8]", "value": 26.1, "unit": "µM"}, {"measurement": "CC50", "setting": "[9]", "value": 21.4, "unit": "µM"}, {"measurement": "CC50", "setting": "[10]", "value": 28.3, "unit": "µM"}]}, {"smiles": "CN(Cc1cnc2nc(N)nc(N)c2n1)c1ccc(C(=O)N[C@@H](CCC(=O)O)C(=O)O)cc1", "note": "[METHOTREXATE]", "values": [{"measurement": "zone of inhibition at 200 µg/disc", "setting": "[3]", "value": 8, "unit": "mm"}, {"measurement": "zone of inhibition at 200 µg/disc", "setting": "[4]", "value": 8, "unit": "mm"}, {"measurement": "zone of inhibition at 200 µg/disc", "setting": "[5]", "value": 8, "unit": "mm"}, {"measurement": "zone of inhibition at 200 µg/disc", "setting": "[6]", "value": 8, "unit": "mm"}, {"measurement": "zone of inhibition at 200 µg/disc", "setting": "[7]", "value": 8, "unit": "mm"}]}, {"smiles": "COc1ccccc1-n1c(S)nnc1-c1csc(N)n1", "values": [{"measurement": "MIC", "setting": "[12]", "value": 4, "unit": "µg/mL"}, {"measurement": "IC50", "setting": "[2]", "value": 24, "unit": "µM"}, {"measurement": "MIC", "setting": "[13]", "value": 8, "unit": "µg/mL"}, {"measurement": "zone of inhibition at 200 µg/disc", "setting": "[3]", "value": 15, "unit": "mm"}, {"measurement": "zone of inhibition at 200 µg/disc", "setting": "[4]", "value": 16, "unit": "mm"}, {"measurement": "zone of inhibition at 200 µg/disc", "setting": "[5]", "value": 12, "unit": "mm"}, {"measurement": "zone of inhibition at 200 µg/disc", "setting": "[6]", "value": 8, "unit": "mm"}, {"measurement": "zone of inhibition at 200 µg/disc", "setting": "[7]", "value": 8, "unit": "mm"}]}, {"smiles": "Cc1ccc(-n2c(S)nnc2-c2csc(N)n2)cc1", "values": [{"measurement": "IC50", "setting": "[2]", "value": 24, "unit": "µM"}, {"measurement": "zone of inhibition at 200 µg/disc", "setting": "[3]", "value": 8, "unit": "mm"}, {"measurement": "zone of inhibition at 200 µg/disc", "setting": "[4]", "value": 8, "unit": "mm"}, {"measurement": "zone of inhibition at 200 µg/disc", "setting": "[5]", "value": 8, "unit": "mm"}, {"measurement": "zone of inhibition at 200 µg/disc", "setting": "[6]", "value": 8, "unit": "mm"}, {"measurement": "zone of inhibition at 200 µg/disc", "setting": "[7]", "value": 8, "unit": "mm"}, {"measurement": "mortality at 50 µg/mL", "setting": "[1]", "value": 10.5, "unit": "%"}]}, {"smiles": "COc1ccccc1-n1c(S)nnc1-c1csc(N(C(C)=O)C(C)=O)n1", "values": [{"measurement": "MIC", "setting": "[12]", "value": 4, "unit": "µg/mL"}, {"measurement": "MIC", "setting": "[13]", "value": 0.8, "unit": "µg/mL"}, {"measurement": "zone of inhibition at 200 µg/disc", "setting": "[3]", "value": 16, "unit": "mm"}, {"measurement": "zone of inhibition at 200 µg/disc", "setting": "[4]", "value": 20, "unit": "mm"}, {"measurement": "zone of inhibition at 200 µg/disc", "setting": "[5]", "value": 8, "unit": "mm"}, {"measurement": "zone of inhibition at 200 µg/disc", "setting": "[6]", "value": 8, "unit": "mm"}, {"measurement": "zone of inhibition at 200 µg/disc", "setting": "[7]", "value": 8, "unit": "mm"}]}, {"smiles": "CC(=O)N(C(C)=O)c1nc(-c2nnc(S)n2-c2ccc(Oc3ccccc3)cc2)cs1", "values": [{"measurement": "MIC", "setting": "[12]", "value": 2, "unit": "µg/mL"}, {"measurement": "IC50", "setting": "[2]", "value": 15, "unit": "µM"}, {"measurement": "zone of inhibition at 200 µg/disc", "setting": "[3]", "value": 8, "unit": "mm"}, {"measurement": "zone of inhibition at 200 µg/disc", "setting": "[4]", "value": 20, "unit": "mm"}, {"measurement": "zone of inhibition at 200 µg/disc", "setting": "[5]", "value": 18, "unit": "mm"}, {"measurement": "zone of inhibition at 200 µg/disc", "setting": "[6]", "value": 8, "unit": "mm"}, {"measurement": "zone of inhibition at 200 µg/disc", "setting": "[7]", "value": 8, "unit": "mm"}, {"measurement": "mortality at 50 µg/mL", "setting": "[1]", "value": 100, "unit": "%"}, {"measurement": "MIC", "setting": "[14]", "value": 4, "unit": "µg/mL"}]}]}
